The target in assay [1] is Leishmania mexicana arginase (LmARG) (Leishmania mexicana, UniProt Q6TUJ5). Kind of assay: Inhibitory activity assay, colorimetric arginase activity. The assay is classed as biochemical. In short, it runs like this: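 Recombinant LmARG (1 µM) started the reaction in 50 mM EPPS pH 8.0 with 100 µM MnCl2 and 30 mM L-arginine at 21°C. After 20 min it was stopped with H2SO4/H3PO4 acid plus α-isonitrosopropiophenone dye, then heated at 90°C for 1 h. Urea was read at 550 nm. Ki came from IC50 via Cheng–Prusoff, with Km from 0.5–150 mM arginine.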

A further assay has as its system S. mansoni arginase. The following applies: relative to ABH, ref Hai et al., 2014; cited from earlier work.
Another assay has as its system human arginase I. The note with it: relative to ABH, ref Van Zandt et al., 2013; cited from earlier work.
The next assay concerns human arginase II. The following applies: relative to ABH, ref Golebiowski et al., 2013; cited from earlier work.

SMILES strings stand for the structures.

As for `N[C@@](CCCCB(O)O)(C(=O)O)C1CCN(Cc2ccc(Cl)c(Cl)c2)CC1` (racemic) [ABHDP, (R)-2-amino-6-borono-2-[1-(3,4-dichlorobenzyl)piperidin-4-yl]hexanoic acid], in assay [1], the IC50 – broadly, the concentration that inhibits the measured activity by half – amounted to 1700 ± 400 nM and the Ki (in general, a measure of affinity in units of concentration, obtained from inhibition or displacement) was 1100 ± 300 nM. The “improved affinity in comparison with parent inhibitor ABH” value in the assay on S. mansoni arginase is reported as 2.4 fold. The “improved inhibitory potency (IC50) in comparison with parent inhibitor ABH” value in the assay with human arginase I is given as 7.4 fold. Also, in the assay on human arginase II, the “improved inhibitory potency in comparison with parent inhibitor ABH” value is given as 7.4 fold.

In assay [1], `N[C@@H](CCCCB(O)O)C(=O)O` [ABH, 2-(S)-amino-6-boronohexanoic acid, reference compound] registered an IC50 of 1300 ± 200 nM and an inhibition constant (Ki) of 900 ± 100 nM.

In assay [1], `N[C@](CCCCB(O)O)(CCN1CCCCC1)C(=O)O` [ABHPE, (R)-2-amino-6-borono-2-[2-(piperidin-1-yl)ethyl]hexanoic acid] came in with an IC50 of 2100 ± 300 nM and a Ki of 1400 ± 200 nM. The “improved affinity in comparison with parent inhibitor ABH” value in the assay on S. mansoni arginase is listed as 5.0 fold. Also, the “improved inhibitory potency (IC50) in comparison with parent inhibitor ABH” value in the assay with human arginase I is 6.5 fold. The “improved inhibitory potency in comparison with parent inhibitor ABH” value with human arginase II is on record as 3.8 fold.

The values are drawn from publication PMC4822987 (Acta crystallographica. Section F, Structural biology …, 2016).
